How the values were obtained:
Plasminogen = Plasminogen (Homo sapiens, UniProt P00747); assay: Inhibition of human plasmin protease domain using Tos-Gly-Pro-Lys-pNA as substrate by micro plate reader analysis
[1] = biological target: Vitamin K-dependent protein C (Homo sapiens, UniProt P04070); assay: Inhibition of human activated protein C using H-D-Lys(Cbz)-Pro-Arg-pNA as substrate after 5 to 10 mins by micro plate reader analysis
Plasma kallikrein = Plasma kallikrein (Homo sapiens, UniProt P03952); assay: Inhibition of human plasma kallikrein using H-D-Pro-Phe-Arg-pNA as substrate after 5 to 10 mins by micro plate reader analysis
Prothrombin = Prothrombin (Homo sapiens, UniProt P00734); assay: Inhibition of human thrombin using CH3SO2-D-Cha-Gly-Arg-pNA as substrate after 5 to 10 mins by micro plate reader analysis
Trypsin = Trypsin (Sus scrofa, UniProt P00761); assay: Inhibition of pig trypsin using CH3SO2-D-Cha-Gly-Arg-pNA as substrate after 5 to 10 mins by micro plate reader analysis
Coagulation factor X = Coagulation factor X (Homo sapiens, UniProt P00742); assay: Inhibition of human factor Xa using CH3OCO-D-Cha-Gly-Arg-pNA as substrate after 5 to 10 mins by micro plate reader analysis
[2] = Metabolic stability in human liver microsomes assessed as degradation after 60 mins; type: ADME, Microsome; settings: read-out: Drug degradation
[3] = biological target: L-type Ca channel, dihydropyridine site (Rattus norvegicus, UniProt P22002+P27732+Q02485); assay: Displacement of [3H]nitrendipine from wistar rat Ca channel L-type dihydropyridine receptor at 10 uM; settings: probe [3H]nitrendipine
Procedure, shortened: (§1)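 Radioligand binding to the ion channel with test compound at 10 μM. Result expressed as % binding; negative values are read as no binding. Assays run by a contract laboratory.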

Cytochrome P450 3A4 = Cytochrome P450 3A4 (Homo sapiens, UniProt P08684); assay: Inhibition of human recombinant CYP3A4 expressed in Trichoplusia ni BTI-TN-5B1-4 cells preincubated for 15 mins measured after 30 mins by spectrofluorimetry; type: ADME, cell-based
Coagulation factor XI = Coagulation factor XI (Homo sapiens, UniProt P03951); assay: Inhibition of human FXIa
Cytochrome P450 2C9 = Cytochrome P450 2C9 (Homo sapiens, UniProt P11712); assay: Inhibition of human recombinant CYP2C9 expressed in Trichoplusia ni BTI-TN-5B1-4 cells preincubated for 15 mins measured after 45 mins by spectrofluorimetry; type: ADME, cell-based
Plasma [4] = assay: Anticoagulant activity in human plasma assessed as concentration required to activated partial thromboplastin time; type: functional
Procedure, shortened: (§2)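 Clotting time measured in human plasma spiked with inhibitor. Value reported as EC200, the concentration that doubles the clotting time.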

Cytochrome P450 2D6 = Cytochrome P450 2D6 (Homo sapiens, UniProt P10635); assay: Inhibition of human recombinant CYP2D6 expressed in Trichoplusia ni BTI-TN-5B1-4 cells preincubated for 15 mins measured after 45 mins by spectrofluorimetry; type: ADME, cell-based
[5] = biological target: Complement C1r subcomponent (Homo sapiens, UniProt P00736); assay: Inhibition of human C1r
[6] = Fraction unbound in human plasma; type: ADME, cell-free
[7] = biological target: Cytochrome P450 1A2 (Homo sapiens) (UniProt P05177); assay: Inhibition of human recombinant CYP1A2 expressed in Trichoplusia ni BTI-TN-5B1-4 cells preincubated for 15 mins measured after 45 mins by spectrofluorimetry
Plasma [8] = assay: Anticoagulant activity in human plasma assessed as concentration required to thrombin time; type: functional; procedure, shortened: as §2
[9] = biological target: Tissue-type plasminogen activator (Homo sapiens, UniProt P00750); assay: Inhibition of human tPA
[10] = biological target: Cytochrome P450 2C19 (Homo sapiens) (UniProt P33261); assay: Inhibition of human recombinant CYP2C19 expressed in Trichoplusia ni BTI-TN-5B1-4 cells preincubated for 15 mins measured after 30 mins by spectrofluorimetry
Coagulation factor XII = Coagulation factor XII (Homo sapiens, UniProt P00748); assay: Inhibition of human FXIIa
[11] = Thermodynamic solubility of the compound in 0.9% saline; type: physicochemical; settings: read-out: Therm_solubility
Rattus norvegicus = species on record: Rattus norvegicus; assay: Displacement of [3H]batrachotoxinin from wistar rat Na channel at 10 uM
Procedure, shortened: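 Single-point radioligand binding screen at 10 μM test compound, run by a contract lab under its own protocol. Read-out is percent binding, where negative values mean no binding.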

Serine protease 1 = Serine protease 1 (Homo sapiens, UniProt P07477); assay: Inhibition of human trypsin
Coagulation factor IX = Coagulation factor IX (Homo sapiens, UniProt P00740); assay: Inhibition of human FIXa
[12] = biological target: L-type Ca channel, benzothiazepine site (Rattus norvegicus, UniProt P22002+P27732+Q02485); assay: Displacement of [3H]diltiazem from wistar rat Ca channel L-type benzothiazepine receptor at 10 uM; settings: probe [3H]diltiazem; procedure, shortened: as §1
hERG (KCNH2) = hERG (KCNH2) (Homo sapiens, UniProt Q12809); assay: Displacement of [3H]astemizole from human ERG channel at 10 uM; settings: probe [3H]astemizole; procedure, shortened: as §1
Plasma [13] = assay: Anticoagulant activity in human plasma assessed as concentration required to prothrombin time; type: functional; procedure, shortened: as §2
[14] = biological target: Complement C1s subcomponent (Homo sapiens, UniProt P09871); assay: Inhibition of human C1s
[15] = biological target: L-type Ca channel, phenylalkylamine site (Rattus norvegicus, UniProt P22002+P27732+Q02485); assay: Displacement of [3H](-)-desmethoxyverapamil from wistar rat Ca channel L-type phenylalkylamine receptor at 10 uM; settings: probe [3H](-)-desmethoxyverapamil; procedure, shortened: as §1
[16] = biological target: Urokinase-type plasminogen activator (Homo sapiens, UniProt P00749); assay: Inhibition of human uPA
Kallikrein-1 = Kallikrein-1 (Homo sapiens, UniProt P06870); assay: Inhibition of urinary kallikrein (unknown origin)
Plasma [17] = assay: Anticoagulant activity in human plasma assessed as tPA-induced fibrinolysis; type: functional; settings: in the assay text read “Antifibrinolytic activity” for “Anticoagulant activity”
Procedure, shortened: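 tPA-induced fibrinolysis in human plasma. Value reported as EC200, the inhibitor concentration that doubles the clot-to-lysis time.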

Plasma kallikrein, sequence (P03952 20-390 limits assumed): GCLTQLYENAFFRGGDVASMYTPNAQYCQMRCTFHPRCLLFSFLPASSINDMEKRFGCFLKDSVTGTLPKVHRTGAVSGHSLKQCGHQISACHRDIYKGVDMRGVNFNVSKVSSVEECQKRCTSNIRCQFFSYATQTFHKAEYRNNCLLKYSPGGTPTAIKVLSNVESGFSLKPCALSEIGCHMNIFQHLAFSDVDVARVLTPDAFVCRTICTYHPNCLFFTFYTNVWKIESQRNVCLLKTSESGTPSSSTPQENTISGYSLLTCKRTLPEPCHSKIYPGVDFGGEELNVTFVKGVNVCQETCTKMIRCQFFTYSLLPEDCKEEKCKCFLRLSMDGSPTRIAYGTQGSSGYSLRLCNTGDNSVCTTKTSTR
Plasma kallikrein, sequence (P03952 391-638 limits assumed): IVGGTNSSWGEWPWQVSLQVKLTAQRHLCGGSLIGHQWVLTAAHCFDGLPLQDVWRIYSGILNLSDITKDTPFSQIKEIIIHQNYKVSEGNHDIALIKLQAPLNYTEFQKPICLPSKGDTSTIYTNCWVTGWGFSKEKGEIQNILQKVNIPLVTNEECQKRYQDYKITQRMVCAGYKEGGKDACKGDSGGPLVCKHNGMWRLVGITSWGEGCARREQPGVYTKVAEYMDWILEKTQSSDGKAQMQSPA
Vitamin K-dependent protein C, sequence (P04070 43-197 limits assumed): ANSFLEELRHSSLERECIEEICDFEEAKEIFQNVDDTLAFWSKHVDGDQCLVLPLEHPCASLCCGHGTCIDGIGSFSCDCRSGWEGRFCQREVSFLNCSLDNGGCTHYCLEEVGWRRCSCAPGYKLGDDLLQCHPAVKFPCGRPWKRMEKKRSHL
Vitamin K-dependent protein C, sequence (P04070 212-461 limits assumed): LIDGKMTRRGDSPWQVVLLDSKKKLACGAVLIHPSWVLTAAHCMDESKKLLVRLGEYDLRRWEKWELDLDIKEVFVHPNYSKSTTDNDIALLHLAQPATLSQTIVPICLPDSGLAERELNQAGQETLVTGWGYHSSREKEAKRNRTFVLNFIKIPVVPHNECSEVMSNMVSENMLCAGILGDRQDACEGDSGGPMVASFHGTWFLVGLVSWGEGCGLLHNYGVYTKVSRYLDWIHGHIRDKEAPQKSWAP
Coagulation factor X, sequence (P00742 41-179 limits assumed): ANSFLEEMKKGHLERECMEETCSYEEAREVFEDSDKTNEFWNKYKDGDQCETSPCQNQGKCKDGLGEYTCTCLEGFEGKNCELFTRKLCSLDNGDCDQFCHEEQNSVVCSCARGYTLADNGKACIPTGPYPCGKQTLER
Coagulation factor X, sequence (P00742 235-488 limits assumed): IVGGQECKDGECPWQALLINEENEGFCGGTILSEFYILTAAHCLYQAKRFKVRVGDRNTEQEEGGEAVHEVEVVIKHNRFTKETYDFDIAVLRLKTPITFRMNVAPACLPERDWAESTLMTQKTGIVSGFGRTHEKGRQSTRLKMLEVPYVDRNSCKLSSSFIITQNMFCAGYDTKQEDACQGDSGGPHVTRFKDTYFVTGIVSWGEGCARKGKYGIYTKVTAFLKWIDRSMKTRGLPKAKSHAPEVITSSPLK
Plasminogen, sequence (P00747 97-580 limits assumed): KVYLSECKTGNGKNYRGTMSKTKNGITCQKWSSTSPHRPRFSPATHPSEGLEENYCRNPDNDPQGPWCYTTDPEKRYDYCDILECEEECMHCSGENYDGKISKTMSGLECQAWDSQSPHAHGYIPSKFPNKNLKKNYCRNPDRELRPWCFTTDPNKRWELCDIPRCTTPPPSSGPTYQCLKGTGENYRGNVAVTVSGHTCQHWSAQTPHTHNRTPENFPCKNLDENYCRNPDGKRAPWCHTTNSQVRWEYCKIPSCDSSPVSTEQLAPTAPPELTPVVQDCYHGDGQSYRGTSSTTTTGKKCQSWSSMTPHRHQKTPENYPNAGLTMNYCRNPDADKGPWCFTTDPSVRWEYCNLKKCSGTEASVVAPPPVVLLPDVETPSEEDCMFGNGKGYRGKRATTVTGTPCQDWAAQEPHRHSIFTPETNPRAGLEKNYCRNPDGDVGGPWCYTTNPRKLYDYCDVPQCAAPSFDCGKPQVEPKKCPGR
Plasminogen, sequence (P00747 581-810 limits assumed): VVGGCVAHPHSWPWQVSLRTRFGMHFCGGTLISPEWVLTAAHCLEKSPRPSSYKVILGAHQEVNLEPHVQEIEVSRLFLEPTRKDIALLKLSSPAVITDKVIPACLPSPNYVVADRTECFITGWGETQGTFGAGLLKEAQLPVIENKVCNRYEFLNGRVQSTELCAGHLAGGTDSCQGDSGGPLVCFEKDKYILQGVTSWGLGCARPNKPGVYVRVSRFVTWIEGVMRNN
Trypsin, sequence (P00761 whole entry): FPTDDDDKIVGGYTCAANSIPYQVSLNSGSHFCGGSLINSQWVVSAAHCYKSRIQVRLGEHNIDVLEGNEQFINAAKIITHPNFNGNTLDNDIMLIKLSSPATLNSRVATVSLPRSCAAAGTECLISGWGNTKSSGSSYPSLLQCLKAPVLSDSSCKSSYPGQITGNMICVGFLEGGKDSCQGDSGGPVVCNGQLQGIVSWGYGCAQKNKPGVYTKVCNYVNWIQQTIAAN
hERG (KCNH2), sequence (Q12809 whole entry): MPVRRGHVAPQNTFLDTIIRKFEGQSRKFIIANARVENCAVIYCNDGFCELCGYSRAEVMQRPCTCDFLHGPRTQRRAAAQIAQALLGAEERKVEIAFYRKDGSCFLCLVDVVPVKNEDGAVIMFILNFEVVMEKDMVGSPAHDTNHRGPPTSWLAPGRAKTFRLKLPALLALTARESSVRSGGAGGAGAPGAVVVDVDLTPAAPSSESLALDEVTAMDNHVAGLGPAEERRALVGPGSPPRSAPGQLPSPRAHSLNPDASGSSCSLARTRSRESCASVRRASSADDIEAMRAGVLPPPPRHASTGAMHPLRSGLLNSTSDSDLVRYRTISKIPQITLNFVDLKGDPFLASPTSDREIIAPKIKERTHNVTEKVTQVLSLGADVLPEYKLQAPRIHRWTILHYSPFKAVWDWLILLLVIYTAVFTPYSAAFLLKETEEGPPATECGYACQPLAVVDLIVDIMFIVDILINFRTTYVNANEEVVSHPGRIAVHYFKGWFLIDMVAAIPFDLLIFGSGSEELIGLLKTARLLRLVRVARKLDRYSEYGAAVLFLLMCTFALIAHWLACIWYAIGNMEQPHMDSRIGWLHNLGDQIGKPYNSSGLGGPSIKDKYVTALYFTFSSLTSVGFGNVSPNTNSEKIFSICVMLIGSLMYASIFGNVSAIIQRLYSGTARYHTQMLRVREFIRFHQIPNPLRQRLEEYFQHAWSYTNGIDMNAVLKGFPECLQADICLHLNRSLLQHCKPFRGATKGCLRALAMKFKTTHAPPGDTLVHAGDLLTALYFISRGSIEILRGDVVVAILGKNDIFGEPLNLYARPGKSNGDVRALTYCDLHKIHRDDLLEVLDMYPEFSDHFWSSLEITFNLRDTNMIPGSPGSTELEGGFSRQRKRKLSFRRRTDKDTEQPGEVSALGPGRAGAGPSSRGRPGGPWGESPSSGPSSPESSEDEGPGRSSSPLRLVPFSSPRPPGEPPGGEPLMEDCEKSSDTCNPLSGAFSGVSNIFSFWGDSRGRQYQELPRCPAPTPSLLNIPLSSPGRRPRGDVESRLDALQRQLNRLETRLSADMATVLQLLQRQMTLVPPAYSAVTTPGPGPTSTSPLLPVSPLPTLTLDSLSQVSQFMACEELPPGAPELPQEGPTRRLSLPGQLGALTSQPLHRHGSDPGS
Cytochrome P450 2D6, sequence (P10635 whole entry): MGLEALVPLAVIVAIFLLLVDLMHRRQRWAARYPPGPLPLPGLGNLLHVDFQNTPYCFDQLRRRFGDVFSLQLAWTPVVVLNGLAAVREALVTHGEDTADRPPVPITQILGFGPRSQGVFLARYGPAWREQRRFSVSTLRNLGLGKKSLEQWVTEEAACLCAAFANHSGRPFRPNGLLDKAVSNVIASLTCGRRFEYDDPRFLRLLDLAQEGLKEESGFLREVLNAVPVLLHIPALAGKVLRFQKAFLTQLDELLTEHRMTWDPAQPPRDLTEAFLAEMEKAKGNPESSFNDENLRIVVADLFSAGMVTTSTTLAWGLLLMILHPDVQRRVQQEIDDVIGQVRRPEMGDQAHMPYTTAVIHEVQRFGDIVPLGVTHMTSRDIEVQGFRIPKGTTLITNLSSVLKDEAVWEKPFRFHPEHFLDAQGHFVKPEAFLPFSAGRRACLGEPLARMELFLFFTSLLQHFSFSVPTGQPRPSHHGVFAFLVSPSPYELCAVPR
Cytochrome P450 2C19 (Homo sapiens), sequence (P33261 whole entry, looked up): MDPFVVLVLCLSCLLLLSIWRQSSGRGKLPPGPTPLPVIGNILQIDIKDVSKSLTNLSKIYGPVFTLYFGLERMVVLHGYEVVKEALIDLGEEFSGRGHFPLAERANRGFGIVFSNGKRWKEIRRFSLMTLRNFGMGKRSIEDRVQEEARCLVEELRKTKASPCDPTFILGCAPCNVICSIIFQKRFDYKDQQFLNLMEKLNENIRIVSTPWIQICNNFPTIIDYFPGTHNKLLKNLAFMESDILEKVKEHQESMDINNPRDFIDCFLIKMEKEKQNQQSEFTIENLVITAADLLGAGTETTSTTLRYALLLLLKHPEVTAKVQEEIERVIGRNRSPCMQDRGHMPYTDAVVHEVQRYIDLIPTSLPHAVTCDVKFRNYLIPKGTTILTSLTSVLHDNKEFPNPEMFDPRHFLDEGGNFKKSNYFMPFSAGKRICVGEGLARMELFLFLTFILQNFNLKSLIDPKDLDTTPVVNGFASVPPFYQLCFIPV
Serine protease 1, sequence (P07477 whole entry): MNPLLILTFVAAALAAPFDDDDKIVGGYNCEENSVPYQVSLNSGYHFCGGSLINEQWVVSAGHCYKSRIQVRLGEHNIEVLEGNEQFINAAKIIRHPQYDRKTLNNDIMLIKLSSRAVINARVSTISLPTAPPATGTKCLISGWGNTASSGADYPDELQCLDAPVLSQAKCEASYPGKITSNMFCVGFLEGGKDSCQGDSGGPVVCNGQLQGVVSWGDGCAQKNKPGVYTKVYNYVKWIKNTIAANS

N=C(N)c1ccc(CNC(=O)[C@@H]2Cc3ccc(cc3)NC(=O)CN3CCCN(CC3)CC(=O)NCc3ccc(cc3)C[C@@H](NS(=O)(=O)Cc3ccccc3)C(=O)N2)cc1
Ki (Plasminogen): 0.76 nM
Ki [1]: > 10000 nM
Ki (Plasma kallikrein): 440 nM
Ki (Prothrombin): 5870 nM
Ki (Trypsin): 41.7 nM
Ki (Coagulation factor X): 9000 nM

N=C(N)c1ccc(CNC(=O)[C@@H]2Cc3ccc(cc3)NC(=O)CN3CCN(CC3)CC(=O)Nc3cccc(c3)C[C@@H](NS(=O)(=O)Cc3ccccc3)C(=O)N2)cc1
Ki [1]: 420 nM
Ki (Plasma kallikrein): 118 nM
Ki (Prothrombin): 604 nM
Ki (Trypsin): 7.8 nM
Ki (Coagulation factor X): 415 nM

C[C@@H]1CN2CC(=O)Nc3ccc(cc3)C[C@@H](C(=O)NCc3ccc(C(=N)N)cc3)NC(=O)[C@H](NS(=O)(=O)Cc3ccccc3)Cc3ccc(cc3)NC(=O)CN1C[C@@H]2C
Ki (Plasminogen): 1.15 nM
Ki [1]: > 20000 nM
Ki (Plasma kallikrein): 500 nM
Ki (Prothrombin): 12100 nM
Ki (Trypsin): 18.1 nM
Ki (Coagulation factor X): 14000 nM

N=C(N)c1ccc(CNC(=O)[C@@H]2Cc3ccc(cc3)NC(=O)CCN3CCCN(CCC(=O)Nc4ccc(cc4)C[C@@H](NS(=O)(=O)Cc4ccccc4)C(=O)N2)CC3)cc1
Ki (Plasminogen): 1.32 nM
Ki [1]: 7800 nM
Ki (Plasma kallikrein): 422 nM
Ki (Prothrombin): 11200 nM
Ki (Trypsin): 10.2 nM
Ki (Coagulation factor X): 8500 nM

C[C@H]1CN2CC(=O)Nc3ccc(cc3)C[C@@H](NS(=O)(=O)Cc3ccccc3)C(=O)N[C@H](C(=O)NCc3ccc(C(=N)N)cc3)Cc3ccc(cc3)NC(=O)CN1C[C@@H]2C
Ki (Plasminogen): 1.62 nM
Ki [1]: 4800 nM
Ki (Plasma kallikrein): 242 nM
Ki (Prothrombin): 8510 nM
Ki (Trypsin): 55 nM
Ki (Coagulation factor X): 3700 nM

N=C(N)c1ccc(CNC(=O)[C@@H]2Cc3ccc(cc3)NC(=O)CN3CCN(CC3)CC(=O)NCc3ccc(cc3)C[C@@H](NS(=O)(=O)Cc3ccccc3)C(=O)N2)cc1
Ki [1]: 3900 nM
Ki (Plasma kallikrein): 187 nM
Ki (Prothrombin): 884 nM
Ki (Trypsin): 17.8 nM
Ki (Coagulation factor X): 2510 nM

C[C@H]1CN2CC(=O)Nc3ccc(cc3)C[C@@H](C(=O)NCc3ccc(C(=N)N)cc3)NC(=O)[C@H](NS(=O)(=O)Cc3ccccc3)Cc3ccc(cc3)CNC(=O)CN1C[C@@H]2C
Ki (Plasminogen): 1.71 nM
Ki [1]: 1600 nM
Ki (Plasma kallikrein): 116 nM
Ki (Prothrombin): 2950 nM
Ki (Trypsin): 126 nM
Ki (Coagulation factor X): 3250 nM

N=C(N)c1ccc(CNC(=O)[C@@H]2Cc3ccc(cc3)NC(=O)CCN3CCN(CCC(=O)Nc4ccc(cc4)C[C@@H](NS(=O)(=O)Cc4ccccc4)C(=O)N2)CC3)cc1.O=C(O)C(F)(F)F
metabolised at 1 h [2]: 2%
inhibition at 10 µM [3]: -5%
IC50 (Cytochrome P450 3A4): > 10000 nM
Ki (Coagulation factor XI): 3370 nM
Ki (Plasminogen): 0.2 nM
IC50 (Cytochrome P450 2C9): > 100000 nM
EC200 (Plasma [4]): >100 µM
IC50 (Cytochrome P450 2D6): > 10000 nM
Ki [5]: > 35000 nM
fraction unbound [6]: 0.67
IC50 [7]: > 100000 nM
EC200 (Plasma [8]): >100 µM
Ki [9]: > 40000 nM
IC50 [10]: > 100000 nM
Ki (Coagulation factor XII): > 20000 nM
solubility thermodynamic [11]: > 2000 µg/mL
inhibition (Rattus norvegicus): 27%
Ki (Serine protease 1): 8.4 nM
Ki (Coagulation factor IX): > 5000 nM
inhibition at 10 µM [12]: -4%
inhibition at 10 µM (hERG (KCNH2)): 4%
Ki [1]: > 15000 nM
EC200 (Plasma [13]): >100 µM
Ki [14]: > 35000 nM
Ki (Plasma kallikrein): 1000 nM
Ki (Prothrombin): 26400 nM
Ki (Trypsin): 38.3 nM
inhibition at 10 µM [15]: 3%
Ki [16]: 6500 nM
Ki (Coagulation factor X): 25000 nM
Ki (Kallikrein-1): 10000 nM
EC200 (Plasma [17]): 180 nM

N=C(N)c1ccc(CNC(=O)[C@@H]2Cc3ccc(cc3)NC(=O)CCN3CCN(CCC(=O)Nc4cccc(c4)C[C@@H](NS(=O)(=O)Cc4ccccc4)C(=O)N2)CC3)cc1
Ki (Plasminogen): 4 nM
Ki [1]: 3800 nM
Ki (Plasma kallikrein): 240 nM
Ki (Prothrombin): 376 nM
Ki (Trypsin): 0.6 nM
Ki (Coagulation factor X): 1260 nM

N=C(N)c1ccc(CNC(=O)[C@@H]2Cc3cccc(c3)NC(=O)CCN3CCN(CCC(=O)Nc4ccc(cc4)C[C@@H](NS(=O)(=O)Cc4ccccc4)C(=O)N2)CC3)cc1
Ki (Plasminogen): 5.1 nM
Ki [1]: 880 nM
Ki (Plasma kallikrein): 24 nM
Ki (Prothrombin): 3250 nM
Ki (Trypsin): 24.9 nM
Ki (Coagulation factor X): 237 nM

N=C(N)c1ccc(CNC(=O)[C@@H]2Cc3ccc(cc3)NC(=O)CN3CCN(CC3)CC(=O)Nc3ccc(cc3)C[C@@H](NS(=O)(=O)Cc3ccccc3)C(=O)N2)cc1.O=C(O)C(F)(F)F
metabolised at 1 h [2]: 0%
inhibition at 10 µM [3]: -2%
IC50 (Cytochrome P450 3A4): > 22000 nM
Ki (Coagulation factor XI): 4700 nM
IC50 (Cytochrome P450 2C9): > 100000 nM
EC200 (Plasma [4]): >100 µM
IC50 (Cytochrome P450 2D6): > 40000 nM
Ki [5]: > 50000 nM
fraction unbound [6]: 0.61
IC50 [7]: > 10000 nM
EC200 (Plasma [8]): >100 µM
Ki [9]: > 100000 nM
IC50 [10]: > 100000 nM
Ki (Coagulation factor XII): > 100000 nM
solubility thermodynamic [11]: > 2000 µg/mL
inhibition (Rattus norvegicus): -8%
Ki (Serine protease 1): 44 nM
Ki (Coagulation factor IX): > 100000 nM
inhibition at 10 µM [12]: 1%
inhibition at 10 µM (hERG (KCNH2)): 7%
Ki [1]: > 25000 nM
EC200 (Plasma [13]): >100 µM
Ki [14]: > 100000 nM
Ki (Prothrombin): 13900 nM
Ki (Trypsin): 62.6 nM
inhibition at 10 µM [15]: 13%
Ki [16]: 8900 nM
Ki (Coagulation factor X): > 10000 nM
Ki (Kallikrein-1): > 50000 nM
EC200 (Plasma [17]): 280 nM

N=C(N)c1ccc(CNC(=O)[C@@H]2Cc3cccc(c3)NC(=O)CN3CCN(CC3)CC(=O)Nc3ccc(cc3)C[C@@H](NS(=O)(=O)Cc3ccccc3)C(=O)N2)cc1
Ki [1]: 4100 nM
Ki (Plasma kallikrein): 12.9 nM
Ki (Prothrombin): 8020 nM
Ki (Trypsin): 19.4 nM
Ki (Coagulation factor X): 1800 nM

N=C(N)c1ccc(CNC(=O)[C@@H]2Cc3cccc(c3)NC(=O)CN3CCN(CC3)CC(=O)Nc3cccc(c3)C[C@@H](NS(=O)(=O)Cc3ccccc3)C(=O)N2)cc1
Ki [1]: 39 nM
Ki (Plasma kallikrein): 3.2 nM
Ki (Prothrombin): 227 nM
Ki (Trypsin): 3.4 nM
Ki (Coagulation factor X): 12.3 nM

N=C(N)c1ccc(CNC(=O)[C@@H]2Cc3ccc(cc3)NC(=O)CN3CCCN(CC3)CC(=O)Nc3ccc(cc3)C[C@@H](NS(=O)(=O)Cc3ccccc3)C(=O)N2)cc1
Ki (Plasminogen): 0.57 nM
Ki [1]: > 10000 nM
Ki (Plasma kallikrein): 392 nM
Ki (Prothrombin): 14100 nM
Ki (Trypsin): 3 nM
Ki (Coagulation factor X): 7360 nM
